{"source": "ChEMBL document CHEMBL3526127", "about": "“Absorption, elimination, and metabolism of CS-1036, a novel α-amylase inhibitor in rats and monkeys, and the relationship between gastrointestinal distribution and suppression of glucose absorption” (Drug Metab Dispos, 2013)", "key": {"[1]": {"assay": "Clearance in cynomolgus monkey at 0.3 mg/kg, iv administered as single dose by LC-MS/MS method", "type": "ADME, organism-based, Macaca fascicularis", "parameters": "dose 0.3 mg/kg, route intravenous", "conditions": "in vivo", "outline": "(§1)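 Fasted male F344 rats (146–185 g) and male cynomolgus monkeys (3.48–4.29 kg), n = 4 each, received a single iv dose; monkeys had 2-week washouts between doses. Blood was sampled up to 48 h and plasma stored at […]. Plasma parent was quantified by LC-MS/MS with a deuterated internal standard. CL = dose/AUC0–inf by noncompartmental analysis; mean ± S.D.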"}, "[2]": {"assay": "Oral bioavailability in F344 rat at 3 mg/kg administered as single dose by LC-MS/MS method", "type": "ADME, organism-based", "conditions": "in vivo", "outline": "(§2)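 Male F344 rats (146–185 g) and male cynomolgus monkeys (3.48–4.29 kg), n = 4 each, fasted overnight, received single iv or oral doses of 0.3, 1.0, 3.0 or 10.0 mg/kg. Monkeys had 2-week washouts between doses. Plasma was sampled to 48 h and assayed by LC-MS/MS with deuterated internal standard. Noncompartmental analysis: tmax observed; t1/2 by regression on ≥3 terminal log points; Vss = dose·AUMC/(AUC0–inf)²; Foral = oral/iv AUC0–inf at the same dose.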"}, "[3]": {"assay": "Half life in cynomolgus monkey at 1 mg/kg, iv administered as single dose by LC-MS/MS method", "type": "ADME, organism-based, Macaca fascicularis", "parameters": "dose 1 mg/kg, route intravenous", "conditions": "in vivo", "outline": "as §2"}, "[4]": {"assay": "AUClast in cynomolgus monkey at 1 mg/kg, iv administered as single dose by LC-MS/MS method", "type": "ADME, organism-based, Macaca fascicularis", "parameters": "time 0 - last, dose 1 mg/kg, route intravenous", "conditions": "plasma", "outline": "(§3)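 Fasted male F344 rats (146–185 g) or male cynomolgus monkeys (3.48–4.29 kg), n = 4 per dose, given single iv or oral dose of 0.3, 1.0, 3.0 or 10.0 mg/kg; monkeys dosed with 2-week washouts. Blood sampled to 48 h; plasma stored frozen. LC-MS/MS with deuterated internal standard. Noncompartmental analysis: AUClast by trapezoidal rule; AUC0–inf = AUClast + Ctz/terminal rate constant; mean ± S.D.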"}, "[5]": {"assay": "AUClast in F344 rat at 3 mg/kg, po administered as single dose by LC-MS/MS method", "type": "ADME, organism-based", "parameters": "time 0 - last, dose 3 mg/kg, route oral", "conditions": "plasma", "outline": "as §3"}, "[6]": {"assay": "Oral bioavailability in F344 rat at 0.3 mg/kg administered as single dose by LC-MS/MS method", "type": "ADME, organism-based", "conditions": "in vivo", "outline": "as §2"}, "[7]": {"assay": "Clearance in F344 rat at 1 mg/kg, iv administered as single dose by LC-MS/MS method", "type": "ADME, organism-based", "parameters": "dose 1 mg/kg, route intravenous", "conditions": "in vivo", "outline": "as §1"}, "[8]": {"assay": "Oral bioavailability in cynomolgus monkey at 3 mg/kg administered as single dose by LC-MS/MS method", "type": "ADME, organism-based, Macaca fascicularis", "conditions": "in vivo", "outline": "as §2"}, "[9]": {"assay": "Cmax in F344 rat at 3 mg/kg, po administered as single dose by LC-MS/MS method", "type": "ADME, organism-based", "parameters": "dose 3 mg/kg, route oral", "conditions": "in vivo"}, "[10]": {"assay": "Clearance in F344 rat at 0.3 mg/kg, iv administered as single dose by LC-MS/MS method", "type": "ADME, organism-based", "parameters": "dose 0.3 mg/kg, route intravenous", "conditions": "in vivo", "outline": "as §1"}, "[11]": {"assay": "AUC (0 to infinity) in F344 rat at 1 mg/kg, iv administered as single dose by LC-MS/MS method", "type": "ADME, organism-based", "parameters": "time infinity, dose 1 mg/kg, route intravenous", "conditions": "plasma", "outline": "as §3"}, "[12]": {"assay": "Cmax in cynomolgus monkey at 3 mg/kg, po administered as single dose by LC-MS/MS method", "type": "ADME, organism-based, Macaca fascicularis", "parameters": "dose 3 mg/kg, route oral", "conditions": "in vivo", "outline": "(§4)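 Fasted male F344 rats (146–185 g) and cynomolgus monkeys (3.48–4.29 kg), n = 4 each, received a single oral dose; monkeys had 2-week washouts. Plasma sampled up to 48 h, stored at […], assayed by LC-MS/MS with a deuterated internal standard. Cmax taken from observed data by noncompartmental analysis; mean ± S.D. (n = 3 or 4).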"}, "[13]": {"assay": "Cmax in cynomolgus monkey at 1 mg/kg, po administered as single dose by LC-MS/MS method", "type": "ADME, organism-based, Macaca fascicularis", "parameters": "dose 1 mg/kg, route oral", "conditions": "in vivo", "outline": "as §4"}, "[14]": {"assay": "AUClast in cynomolgus monkey at 3 mg/kg, iv administered as single dose by LC-MS/MS method", "type": "ADME, organism-based, Macaca fascicularis", "parameters": "time 0 - last, dose 3 mg/kg, route intravenous", "conditions": "plasma", "outline": "as §3"}, "[15]": {"assay": "Volume of distribution at steady state in F344 rat at 0.3 mg/kg, iv administered as single dose by LC-MS/MS method", "type": "ADME, organism-based", "parameters": "dose 0.3 mg/kg, route intravenous", "conditions": "in vivo, read-out: Vdss", "outline": "as §2"}, "[16]": {"assay": "AUClast in F344 rat at 1 mg/kg, po administered as single dose by LC-MS/MS method", "type": "ADME, organism-based", "parameters": "time 0 - last, dose 1 mg/kg, route oral", "conditions": "plasma", "outline": "as §3"}, "[17]": {"assay": "AUClast in cynomolgus monkey at 0.3 mg/kg, po administered as single dose by LC-MS/MS method", "type": "ADME, organism-based, Macaca fascicularis", "parameters": "dose 0.3 mg/kg, route oral, time 0 - last", "conditions": "plasma", "outline": "as §3"}, "[18]": {"assay": "AUClast in cynomolgus monkey at 10 mg/kg, iv administered as single dose by LC-MS/MS method", "type": "ADME, organism-based, Macaca fascicularis", "parameters": "time 0 - last, dose 10 mg/kg, route intravenous", "conditions": "plasma", "outline": "as §3"}, "[19]": {"assay": "Half life in cynomolgus monkey at 3 mg/kg, iv administered as single dose by LC-MS/MS method", "type": "ADME, organism-based, Macaca fascicularis", "parameters": "dose 3 mg/kg, route intravenous", "conditions": "in vivo", "outline": "as §2"}, "[20]": {"assay": "Oral bioavailability in cynomolgus monkey at 1 mg/kg administered as single dose by LC-MS/MS method", "type": "ADME, organism-based, Macaca fascicularis", "conditions": "in vivo", "outline": "as §2"}, "[21]": {"assay": "Ratio of drug level in blood to plasma in cynomolgus monkey after 5 mins", "type": "ADME, Macaca fascicularis"}, "[22]": {"assay": "Drug metabolism in human kidney S9 fractions at 0.42 uCi/ml assessed as metabolite formation in presence of NADPH after 1 hr at 37 degC by LC-MS/MS method", "type": "ADME, tissue-based", "conditions": "s9, 1 h"}, "[23]": {"assay": "Drug excretion in F344 rat expired air at 1 mg/kg, po administered as single dose after 0 to 48 hrs by scintillation counting method", "type": "ADME, organism-based", "parameters": "dose 1 mg/kg, route oral", "conditions": "in vivo", "outline": "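Fasted F344 rats (152–156 g iv via tail vein; 154–159 g oral; n = 4) received [14C]-labelled drug at 1 mg/kg (41.9 µCi/kg). Animals were kept in metabolic cages; urine and feces were collected to 168 h, and expired CO2 was trapped in 2-aminoethanol/2-methoxyethanol (1:1) to 48 h. Samples were counted by liquid scintillation (feces homogenized). Results are % of dose, mean ± S.D.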"}, "[24]": {"test_system": "Cynomolgus monkey", "assay": "Total drug excretion in cynomolgus monkey at 3 mg/kg, po administered as single dose after 0 to 336 hrs by scintillation counting method", "type": "ADME, organism-based, Macaca fascicularis", "parameters": "dose 3 mg/kg, route oral", "conditions": "in vivo", "outline": "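Fasted male cynomolgus monkeys (n = 4) were dosed with 14C-labelled drug at 3 mg/kg, iv via saphenous vein (191 µCi/kg) or orally by stomach catheter (156.5 µCi/kg). Urine, feces and cage-wash water were collected to 336 h. Radioactivity was measured by liquid scintillation counting, with feces homogenized in water, and expressed as % of dose.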"}, "[25]": {"assay": "Drug excretion in cynomolgus monkey urine at 3 mg/kg, po administered as single dose after 0 to 336 hrs by scintillation counting method", "type": "ADME, organism-based, Macaca fascicularis", "parameters": "dose 3 mg/kg, route oral", "conditions": "in vivo"}, "[26]": {"assay": "Drug excretion in cynomolgus monkey feces at 3 mg/kg, po administered as single dose after 0 to 336 hrs by scintillation counting method", "type": "ADME, organism-based, Macaca fascicularis", "parameters": "dose 3 mg/kg, route oral", "conditions": "in vivo", "outline": "(§5)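 Fasted cynomolgus monkeys (n = 4) received [14C]-labelled drug at 3 mg/kg, iv via saphenous vein (191 µCi/kg) or orally by stomach catheter (156.5 µCi/kg). Urine, feces and water cage-wash were collected to 336 h. Samples were counted by liquid scintillation; feces were homogenized in 4-fold water. Results are % of dose, mean ± S.D.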"}, "[27]": {"assay": "Drug excretion in cynomolgus monkey feces at 3 mg/kg, po administered as single dose after 0 to 48 hrs by scintillation counting method", "type": "ADME, organism-based, Macaca fascicularis", "parameters": "dose 3 mg/kg, route oral", "conditions": "in vivo", "outline": "as §5"}}}
{"compound": "C[C@H]1O[C@@H](O[C@H]2[C@H](O)[C@@H](O)[C@@H](O[C@H]3[C@H](O)CN[C@@H]3CO)O[C@@H]2CO)[C@H](O)[C@@H](O)[C@@H]1O", "values": [{"measurement": "clearance", "setting": "[1]", "value": 2.55, "unit": "mL/min/kg"}, {"measurement": "bioavailability", "setting": "[2]", "value": 1.73, "unit": "%"}, {"measurement": "half-life", "setting": "[3]", "value": 21.4, "unit": "h"}, {"measurement": "AUC(0-t)", "setting": "[4]", "value": 5870, "unit": "ng·h/mL"}, {"measurement": "AUC(0-t)", "setting": "[5]", "value": 324, "unit": "ng·h/mL"}, {"measurement": "bioavailability", "setting": "[6]", "value": 2.44, "unit": "%"}, {"measurement": "clearance", "setting": "[7]", "value": 3.44, "unit": "mL/min/kg"}, {"measurement": "bioavailability", "setting": "[8]", "value": 1.05, "unit": "%"}, {"measurement": "Cmax", "setting": "[9]", "value": 113, "unit": "ng/mL"}, {"measurement": "clearance", "setting": "[10]", "value": 2.73, "unit": "mL/min/kg"}, {"measurement": "AUC(0-inf)", "setting": "[11]", "value": 4930, "unit": "ng·h/mL"}, {"measurement": "Cmax", "setting": "[12]", "value": 44.8, "unit": "ng/mL"}, {"measurement": "Cmax", "setting": "[13]", "value": 15.3, "unit": "ng/mL"}, {"measurement": "AUC(0-t)", "setting": "[14]", "value": 18100, "unit": "ng·h/mL"}, {"measurement": "Vd", "setting": "[15]", "value": 0.218, "unit": "L/kg"}, {"measurement": "AUC(0-t)", "setting": "[16]", "value": 110, "unit": "ng·h/mL"}, {"measurement": "AUC(0-t)", "setting": "[17]", "value": 15, "unit": "ng·h/mL"}, {"measurement": "AUC(0-t)", "setting": "[18]", "value": 74300, "unit": "ng·h/mL"}, {"measurement": "half-life", "setting": "[19]", "value": 25.1, "unit": "h"}, {"measurement": "bioavailability", "setting": "[20]", "value": 0.983, "unit": "%"}]}
{"compound": "C[C@H]1O[C@@H](O[C@H]2[C@H](O)[C@@H](O)[C@@H](O[14C@H]3[14C@H](O)[14CH2]N[14C@@H]3[14CH2]O)O[C@@H]2CO)[C@H](O)[C@@H](O)[C@@H]1O", "values": [{"measurement": "blood plasma ratio at 5 min", "setting": "[21]", "value": 0.595}, {"measurement": "Drug metabolism", "setting": "[22]", "value": "metabolite_not_detected"}, {"measurement": "Drug excretion", "setting": "[23]", "value": 2.34, "unit": "%"}, {"measurement": "Drug excretion", "setting": "[24]", "value": 95.15, "unit": "%"}, {"measurement": "Drug excretion", "setting": "[25]", "value": 5.67, "unit": "%"}, {"measurement": "Drug excretion", "setting": "[26]", "value": 88.13, "unit": "%"}, {"measurement": "Drug excretion", "setting": "[27]", "value": 78.5, "unit": "%"}]}
